Source: PubChem BioAssay (Sanford-Burnham Center for Chemical Genomics)
Sampled rows, rich in hits. Any-hit rate of the full collection: about 1.7%.
STEP inh – STEP phosphatase inhibitors, primary screen, biochemical, fluorescence intensity, uHTS. Tyrosine-protein phosphatase non-receptor type 5 (Homo sapiens), P54829. recombinant STEP, OMFP fluorogenic substrate. inhibition, % at 20 µM. 360,000 tested, 0.25% active;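 active = inhibition at 20 µM, scaled per plate between control wells, above about 37%, limit read from the data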;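 also: 0% = DMSO with enzyme and substrate and 100% = substrate only without enzyme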
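Assay system: isolated STEP enzyme / Timing: 20 min at room temperature, dark / Doses: 20 µM, 1% DMSO / Technique: fluorescence intensity, excitation 480 nm, emission 540 nm / Reagent: fluorogenic phosphatase substrate OMFP at 25 µM final / Measure: percent inhibition scaled to no-enzyme and uninhibited-enzyme controls, plate-pattern corrected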
LMPTP inh – LMPTP phosphatase inhibitors, primary screen, biochemical, fluorescence intensity, uHTS | inhibition, % at 20 µM | Low molecular weight phosphotyrosine protein phosphatase (Homo sapiens), P24666 | 360,000 tested, 0.22% active | recombinant LMPTP-A, OMFP fluorogenic substrate;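 active = compounds that cut the enzyme signal by at least half of the control window in the single-dose screen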;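 also: plate controls were DMSO wells with enzyme plus substrate for no effect and substrate without enzyme for full effect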
Target sequence (P24666 whole entry, looked up): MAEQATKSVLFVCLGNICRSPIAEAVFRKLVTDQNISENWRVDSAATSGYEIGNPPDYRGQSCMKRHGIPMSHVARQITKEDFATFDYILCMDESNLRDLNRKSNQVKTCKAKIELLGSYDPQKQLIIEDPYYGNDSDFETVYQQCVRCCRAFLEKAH
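Test system: LMPTP-A, protein tyrosine phosphatase of low molecular weight; Input: 0.625 nM enzyme; Incubation: 50 min dark incubation at room temperature; Signal: endpoint fluorescence intensity from OMFP dephosphorylation; Read-out basis: % inhibition versus control wells.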
DNMT1 inh – human DNMT1 methyltransferase inhibitors, primary screen, biochemical, molecular beacon, fluorescence, HinP1I cleavage, uHTS | inhibition (reported as % activation of signal), % at 10 µM | 360,000 tested, 0.83% active; in the data active = inhibition above about 50%
SUMO1-SIM PPI – modulators of SUMO1 protein-protein interactions, primary screen, biochemical, uHTS; inhibition, % at 20 µM; AID 602429, 2012; 360,000 tested, 0.33% active; SUMO1 binding to a labelled peptide, TR-FRET, 1 h; in the data active = inhibition above about 37%
Target sequence (P63165 whole entry, looked up): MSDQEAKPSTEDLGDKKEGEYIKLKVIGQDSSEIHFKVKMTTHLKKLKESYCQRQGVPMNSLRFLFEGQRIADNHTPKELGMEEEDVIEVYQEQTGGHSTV
Scp-1 inhibitor – Scp-1 phosphatase inhibitors, primary screen, biochemical, colorimetric, uHTS; Recombinant Scp1, phosphopeptide, malachite green phosphate absorbance; inhibition, % at 20 µM; Carboxy-terminal domain RNA polymerase II polypeptide A small phosphatase 1 (Homo …; 340,000 tested, 0.88% active;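 active = inhibition above about 50% at 20 µM, limit read from the data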;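 also: plate controls were DMSO wells with enzyme for no effect and wells lacking enzyme for full effect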
Target sequence (Q9GZU7 76-261 limits assumed): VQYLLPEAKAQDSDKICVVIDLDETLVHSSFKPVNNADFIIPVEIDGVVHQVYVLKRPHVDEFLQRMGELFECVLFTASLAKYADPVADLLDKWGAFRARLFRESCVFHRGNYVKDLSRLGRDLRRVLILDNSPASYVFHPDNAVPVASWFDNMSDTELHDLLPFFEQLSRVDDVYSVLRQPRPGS
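Times: enzyme reaction 45 min at room temperature, colour 5 min, stabilisation 30 min. Material: SCP-1 catalytic fragment, aa 76-261. Medium: Acidic Tris acetate buffer with magnesium and detergent. Signal: colorimetric free-phosphate detection, absorbance 630 nm. Read-out basis: % inhibition of SCP-1 phosphate liberation. Reagent: Phosphorylated 17-residue peptide substrate.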
Scp-1 conf – Scp-1 phosphatase inhibitors, retest, confirmation, biochemical, colorimetric, single concentration. shares compounds with Scp-1 inhibitor. recombinant SCP-1 catalytic domain, phosphate release, malachite green absorbance. inhibition, % at 20 µM. 2,500 tested, 61% active. AID 540281, 2011;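 also: plate controls were DMSO with enzyme for no effect and buffer wells lacking enzyme for full effect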
MG interference – colorimetric readout interference by compounds, confirmation, artefact control for Scp-1 inhibitor project, biochemical, single concentration; Colorimetric interference counterscreen, malachite green absorbance 630 nm; 2,500 tested, under 10 active; shares compounds with Scp-1 inhibitor; apparent inhibition (interference), % at 20 µM;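 also: compounds added after enzyme reaction finished so only phosphate colour detection is probed; plate controls were DMSO wells with completed Scp-1 reaction for no effect and substrate wells lacking enzyme for full effect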
Scp-1 Tm shift – Scp-1 binding by thermal shift, confirmation, orthogonal assay for Scp-1 inhibitor project, biophysical, differential scanning fluorimetry | shares compounds with Scp-1 inhibitor | Recombinant SCP1, Sypro Orange thermal shift Tm | thermal shift relative to vanadate control, % at 40 µM | 1,500 tested, 25% active | AID 540329, 2011;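 active = substances whose mean melting-temperature shift, as a percentage of the reference inhibitor's shift, reaches about 5.3%, limit read from the data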;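 also: 0% = Tm of DMSO wells and 100% = Tm with sodium orthovanadate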
Numbers without * were called inactive; x = no result shown.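 The calls were made as follows, unless noted: active = inhibition of at least 30% at 20 µM; inactive = the rest.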

SMILES	STEP inh	LMPTP inh	DNMT1 inh	SUMO1-SIM PPI	Scp-1 inhibitor	Scp-1 conf	MG interference	Scp-1 Tm shift
O=C(O)c1cnn(-c2nc(-c3cccc([N+](=O)[O-])c3)cs2)c1C(F)(F)F	-0.2	1.5	0.9	-22.5	-10.1	x	x	x
O=S(=O)(Oc1ccc(Cl)cc1)c1cccc2cccnc12	-2.3	-1.5	4.7	-0.8	-7.3	x	x	x
COc1ccc(Cl)cc1S(=O)(=O)NCc1cccnc1	1.0	-0.3	0.1	5.0	59.6*	-16.9	-14.2	x
O=C(CSc1nnc2ccccn12)Nc1ccc2c(c1)OCO2	2.3	0.3	-1.1	-0.1	0.6	x	x	x
Cc1nnc(SCC2=C(C(=O)O)N3C(=O)C(NC(=O)Cn4nc(C(F)F)cc4C)C3SC2)s1 (stereo unspecified)	6.4	-1.2	27.4	11.1	70.3*	51.6*	-21.7	2.7
CCOC(=O)C1=C(C)N=c2s/c(=C\c3ccc(C(=O)O)cc3)c(=O)n2C1c1ccc(OC)cc1OC (stereo unspecified)	5.5	0.7	-2.1	-23.1	73.1*	72.0*	-6.5	6.9*
NC(=O)C1CCN(S(=O)(=O)c2cc3c4c(c2)CCN4C(=O)CC3)CC1	-3.8	-0.2	4.1	5.8	-3.9	x	x	x
CCOC(=O)/C=C1\CN(C(C)c2ccccc2)S(=O)(=O)c2ccccc21 (stereo unspecified)	2.1	0.5	3.1	-3.3	84.2*	45.6*	-18.3	-19.5
COC(=O)c1ccc(NC(=S)N2CCC(C(N)=O)CC2)cc1	10.0	0.6	0.1	3.1	68.3*	-6.2	-7.3	x
Cc1oc(/N=C/c2cccc3ccccc23)c(C#N)c1C	1.9	0.6	40.9	-5.1	65.3*	-11.1	-8.2	x
COc1ccccc1/C=C/C=N/n1c(-c2ccco2)n[nH]c1=S	2.5	2.5	1.3	-9.3	-14.4	x	x	x
Cc1ccc(N2NC(=O)/C(=C/c3ccc(-c4ccc(Cl)c(C(=O)O)c4)o3)C2=O)cc1	10.7	5.7	28.9	18.1	43.0	x	x	x
COc1ccc(S(=O)(=O)N2CCCC2)cc1C(C)C	-0.8	0.1	-1.3	-3.1	52.9*	-10.3	-13.9	x
CC(=O)N1CCC(=NNc2ccnc3cc(Cl)ccc23)CC1	-1.3	-1.9	-6.3	-0.1	-6.7	x	x	x
O=C(COC(=O)/C=C/c1ccccc1[N+](=O)[O-])NC1CCS(=O)(=O)C1 (stereo unspecified)	-0.6	-1.1	1.6	-18.0	-4.9	x	x	x
COc1ccc(Cl)cc1CC1(C)C(=O)Nc2ccc(S(=O)(=O)NC3CCCCC3)cc21 (stereo unspecified)	-1.7	2.6	-6.0	2.4	x	x	x	x
O=C(NN=Cc1ccc([N+](=O)[O-])cc1)c1ccncc1	-1.7	-0.9	0.7	-32.7	-5.0	x	x	x
CCCCNC(=O)C1CC(=O)N(CCc2ccccc2)C1 (stereo unspecified)	3.5	-1.7	0.3	0.8	-6.8	x	x	x
O=C(Nc1cccc(Cl)c1)c1cccc(N2C(=O)C3CC=CCC3C2=O)c1 (stereo unspecified)	19.1	0.8	24.2	37.7	51.5*	28.1	-14.5	x
O=C(/C=C\Nc1ccc2c(c1)OCO2)c1cccs1	2.2	3.5	-3.0	-20.8	-9.3	x	x	x
COc1ccccc1CN1CC(C(=O)NCc2cc(C(C)C)no2)CCC1=O (stereo unspecified)	-3.8	-1.0	0.8	5.0	69.8*	-7.8	-9.6	x
CN(/N=C/c1ccncc1)C1=NCCN1	0.8	-1.7	-0.8	-4.5	85.5*	-3.4	-11.4	x
Cn1c(CC(=O)Nc2ccc(F)cc2)nnc1SCC(=O)Nc1nncs1	-0.8	-1.1	4.0	0.7	-9.0	x	x	x
CCOC(=O)C(C(=O)Nc1ccccn1)C1CCCCC1 (stereo unspecified)	4.2	-0.3	-1.8	-2.5	50.3*	76.7*	-10.1	-3.9
Cc1nnc(SCC2=C(C(=O)O)N3C(=O)C(NC(=O)COc4ccccc4)C3SC2)s1 (stereo unspecified)	1.8	1.0	8.6	12.7	68.4*	52.8*	-20.8	3.8
SMILES	STEP inh	LMPTP inh	DNMT1 inh	SUMO1-SIM PPI	Scp-1 inhibitor	Scp-1 conf	MG interference	Scp-1 Tm shift
C=C1CN(CC(=O)OC)S(=O)(=O)c2ccccc21	-4.9	-0.4	4.1	-6.3	-1.0	x	x	x
CCOc1ccc(OCCCC(=O)N2CCN(S(=O)(=O)c3ccc(Cl)cc3)CC2)cc1	2.9	-0.5	3.6	6.3	56.4*	78.9*	-20.2	-3.4
Cc1ccc(NC(=O)c2cccc(C(=O)Nc3ccc(C)cc3C(=O)O)c2)c(C(=O)O)c1	6.1	-1.6	-0.2	17.5	56.9*	54.4*	-10.9	1.3
Cc1cccc(C(=O)OCC(=O)NCCNC(=O)COC(=O)c2cccc(C)c2C)c1C	-0.4	-8.8	-4.7	-54.4	-6.7	x	x	x
CC1C(=O)N(Cc2cn(Cc3ccco3)nn2)CCS(=O)(=O)N1Cc1ccc(-c2ccccc2Cl)cc1 (stereo unspecified)	1.6	3.0	-17.9	1.1	x	x	x	x
CC(C)NC(=O)C1(C)CN(S(C)(=O)=O)CC(=O)N1CCc1ccccc1 (stereo unspecified)	x	-0.4	x	-6.9	x	x	x	x
CCOc1ccc2c(c1)[N+](C)(C)C(C)(C)C=C2C	-1.0	0.0	-3.8	2.4	48.3	x	x	x
NC(=O)c1ccc(NC(=O)COc2ccc(-n3cnnn3)cc2)cc1	-1.6	2.4	-1.9	6.6	22.0	x	x	x
O=C(COC(=O)c1cncc(Br)c1)Nc1nnc(-c2ccccc2)o1	2.0	6.5	27.5	13.7	60.2*	70.6*	-12.0	6.1*
O=C(NNC(=O)c1ccc(-c2ccccc2)cc1)c1ccccc1	23.6	30.9	48.6	2.3	74.3*	54.4*	-19.2	5.7*
